Reference: ChEMBL document CHEMBL3407438, “Discovery of potent, orally bioavailable, small-molecule inhibitors of WNT signaling from a cell-based pathway screen” (J Med Chem, 2015)
Converted amounts (≈) assume the structure as drawn.

What was measured:
cells = type: cell-based; conditions: Homo sapiens, 7dF3
Liver microsome = assay: Intrinsic clearance in rat liver microsome at 1 uM preincubated for 5 mins by LC-MS analysis; type: ADME; conditions: microsomes
[1] = Drug metabolism in human liver microsome at 10 uM after 30 mins by LC-MS analysis; type: ADME; conditions: liver microsomes, read-out: Drug metabolism
[2] = Drug metabolism in mouse liver microsome at 10 uM after 30 mins by LC-MS analysis; type: ADME; conditions: liver microsomes, read-out: Drug metabolism
[3] = Apparent permeability in human Caco2 cells after 2 hrs by LC-MS/MS analysis; type: ADME, cell-based, Caco-2; conditions: Caco-2
[4] = Aqueous solubility of the compound; type: physicochemical; conditions: buffer
[5] = Inhibition of WNT signaling in human T-Rex HEK293 Tet-O cells harboring constitutively active deltaN-LRP6 after 4 days by luciferase reporter assay; type: cell-based; conditions: HEK293, 96 h
Method in brief: (§1)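 HEK293 T-Rex Tet-O cells stably carrying TCF-firefly luciferase-IRES-GFP reporter plus Tet-inducible cDNA (ΔN-LRP6, Dvl2, Axin-GID, ΔN-β-catenin or VP16-TCF4) introduced by FLP-FRT recombination; seeded from frozen at 40 000/well; day 3 compound added, eight concentrations 30 μM to 14 nM (final), with doxycycline hyclate; day 4 cells lysed, firefly luciferase luminescence read.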

[6] = Inhibition of WNT signaling in human T-Rex HEK293 Tet-O cells harboring Dvl2 after 4 days by luciferase reporter assay; type: cell-based; conditions: HEK293, 96 h
Method in brief: as §1

[7] = Inhibition of WNT signaling in human T-Rex HEK293 Tet-O cells harboring dominant negative form of Axin GSK3beta-interacting domain after 4 days by luciferase reporter assay; type: cell-based; conditions: HEK293, 96 h
Method in brief: as §1

[8] = Inhibition of WNT signaling in human T-Rex HEK293 Tet-O cells harboring degradation resistant form of beta-catenin after 4 days by luciferase reporter assay; type: cell-based; conditions: HEK293, 96 h
Method in brief: as §1

[9] = Inhibition of WNT signaling in human T-Rex HEK293 Tet-O cells harboring constitutively active VP16-TCF in absence of beta-catenin after 4 days by luciferase reporter assay; type: cell-based; conditions: HEK293, 96 h
Method in brief: as §1

IC50 (cells) [nM] | metabolised at 0.5 h, 10 µM [1] [%] | metabolised at 0.5 h, 10 µM [2] [%] | Compound | also measured
> 30000 | – | – | O=C1NCCC12CCN(c1c(-c3ccccc3)cncc1-c1ccc(N3CCOCC3)cc1)CC2 | –
> 30000 | – | – | COCCNC(=O)C1CCN(c2c(Cl)cncc2Cl)CC1 | –
– | – | – | O=C1NCCC12CCN(c1c(Cl)cncc1-c1ccc(N3CCCCC3)cc1)CC2 | CLint (Liver microsome): 225 µL/min/mg
– | – | – | Cn1cc(-c2ccc(-c3cncc(Cl)c3N3CCC4(CCNC4=O)C3)cc2)cn1 (racemic) | CLint (Liver microsome): 213 µL/min/mg
78 | 38 | 17 | CC(C)c1cncc(-c2ccc(N3CCOCC3)cc2)c1N1CCC2(CCNC2=O)CC1 | –
12 | – | 39 | C=C(C)c1cncc(-c2ccc(N3CCOCC3)cc2)c1N1CCC2(CCNC2=O)CC1 | –
26000 | 22 | 99 | CN(C)C(=O)C1CCN(c2c(Cl)cncc2Cl)CC1 | –
55 | – | 42 | O=C1NCCC12CCN(c1c(Cl)cncc1-c1ccc(N3CCOCC3)cc1)C2 (racemic) | –
– | – | – | Cn1ccc(-c2ccc(-c3cncc(Cl)c3N3CCC4(CCNC4=O)CC3)cc2)n1 | CLint (Liver microsome): 97 µL/min/mg
87 | – | 52 | NC(=O)C1CCN(c2c(Cl)cncc2-c2ccc(F)cc2)CC1 | –
40 | 27 | 97 | NC(=O)C1CCN(c2c(Cl)cncc2-c2cccs2)CC1 | –
– | – | – | Cn1cc(-c2ccc(-c3cncc(Cl)c3N3CCC4(CCNC4=O)C3)cc2)cn1 (single isomer, unassigned; enantiomer 2) | CLint (Liver microsome): 124 µL/min/mg
44600 | – | – | O=C(C1CCN(c2c(Cl)cncc2Cl)CC1)N1CCOCC1 | –
12500 | 13 | 57 | CNC(=O)C1CCN(c2c(Cl)cncc2Cl)CC1 | –
– | – | – | O=C1NCCC12CCN(c1c(Cl)cncc1-c1ccc(-c3ccncc3)cc1)CC2 | CLint (Liver microsome): 99 µL/min/mg
> 30000 | – | – | O=C(Nc1ccccc1)C1CCN(c2c(Cl)cncc2Cl)CC1 | –
– | – | – | O=C1NCCC12CCN(c1c(Cl)cncc1-c1ccc(C3CCOCC3)cc1)CC2 | CLint (Liver microsome): 111 µL/min/mg
42 | 19 | 21 | NC(=O)C1CCN(c2c(Cl)cncc2-c2ccc(N3CCOCC3)cc2)CC1 | –
> 30000 | – | – | NC(=O)C1CCN(c2ccncc2)CC1 | –
– | – | – | O=C1NCCC12CCN(c1c(Cl)cncc1-c1ccc3cnccc3c1)CC2 | Papp at 2 h [3]: 24 ×10⁻⁶ cm/s
6 | 24 | 25 | O=C1CC2(CCN(c3c(Cl)cncc3-c3ccc(N4CCOCC4)cc3)CC2)C(=O)N1 | solubility [4]: 3 µg/mL (≈ 6.8 µM)
37 | 30 | 84 | COc1ccc(-c2cncc(Cl)c2N2CCC(C(N)=O)CC2)cc1 | IC50 [5]: 20 nM; IC50 [6]: 20 nM; IC50 [7]: 24 nM; IC50 [8]: 70 nM; IC50 [9]: 230 nM
87 | 21 | 20 | CC1(C(N)=O)CCN(c2c(Cl)cncc2-c2ccc(N3CCOCC3)cc2)CC1 | –
1700 | 6 | 88 | NC(=O)C1CCN(c2c(Cl)cncc2-c2cn[nH]c2)CC1 | –

IC50 (cells) [nM] | metabolised at 0.5 h, 10 µM [1] [%] | metabolised at 0.5 h, 10 µM [2] [%] | Compound | also measured
23000 | 8 | – | NC(=O)C1CCN(c2ccncc2Cl)CC1 | –
746 | – | – | O=C1CC2(CCN(c3c(Cl)cncc3-c3ccc(N4CCOCC4)cc3)CC2)CN1 | –
– | – | – | CN1CCN(c2ccc(-c3cncc(Cl)c3N3CCC4(CCNC4=O)CC3)cc2)CC1 | CLint (Liver microsome): 10 µL/min/mg
728 | 5 | 40 | NC(=O)C1CCN(c2c(Cl)cncc2-c2ccncc2)CC1 | –
1670 | 0 | 29 | CS(=O)(=O)c1ccc(-c2cncc(Cl)c2N2CCC(C(N)=O)CC2)cc1 | –
1000 | – | – | O=C1NCCC12CCN(c1c(-c3ccc(N4CCOCC4)cc3)cncc1C1CC1)CC2 | –
3260 | 4 | 23 | NC(=O)C1CCN(c2ccncc2-c2ccccc2)CC1 | –
123 | – | – | CN(C)c1ccc(-c2cncc(Cl)c2N2CCC(C(N)=O)CC2)cc1 | –
1100 | 6 | 37 | NC(=O)C1CCN(c2c(Cl)cncc2-c2cccnc2)CC1 | –
– | – | – | Cn1cc(-c2ccc(-c3cncc(Cl)c3N3CCC4(CCNC4=O)C3)cc2)cn1 (stereo in doubt; 79) | CLint (Liver microsome): 298 µL/min/mg
> 30000 | – | – | Clc1cncc(Cl)c1N1CCCCC1 | –
113 | 5 | 26 | Cc1cncc(-c2ccc(N3CCOCC3)cc2)c1N1CCC2(CCNC2=O)CC1 | –
1200 | – | – | Cn1cc(-c2cncc(-c3ccc(N4CCOCC4)cc3)c2N2CCC3(CCNC3=O)CC2)cn1 | –
778 | 4 | 27 | Cn1cc(-c2cncc(Cl)c2N2CCC(C(N)=O)CC2)cn1 | –
10000 | – | – | NCC1CCN(c2c(Cl)cncc2Cl)CC1 | –
88 | 6 | 56 | NC(=O)C1CCN(c2c(Cl)cncc2-c2ccccc2)CC1 | –
715 | – | – | CN1CCC2(CCN(c3c(Cl)cncc3-c3ccc(N4CCOCC4)cc3)CC2)C1=O | –
– | – | – | Cn1ncc2cc(-c3cncc(Cl)c3N3CCC4(CCNC4=O)CC3)ccc21 | CLint (Liver microsome): 66 µL/min/mg
– | – | – | O=C1NCCC12CCN(c1c(Cl)cncc1-c1ccc(-c3cnoc3)cc1)CC2 | CLint (Liver microsome): 136 µL/min/mg
70 | – | 78 | N#CC1CCN(c2c(Cl)cncc2-c2ccc(N3CCOCC3)cc2)CC1 | –
360 | 13 | 35 | NC(=O)C1CCN(c2c(Br)cncc2Br)CC1 | –
5700 | – | – | O=C1NCCC12CCCN(c1c(Cl)cncc1-c1ccc(N3CCOCC3)cc1)C2 (racemic) | –
309 | 39 | 38 | NC(=O)C1CCN(c2c(Cl)cncc2-c2cccc(N3CCOCC3)c2)CC1 | –
27900 | – | – | NC(=O)C1CCN(c2c(Cl)cccc2Cl)CC1 | –
